pIC50: −log10 of the molar value. Active and inactive are the calls of the source. The calls are words filed in the database; no cut-off is given here.
Experiments:
[1] = test system: MOLM-14; assay: Induction of apoptosis in human MOLM14 cells assessed as early apoptotic cells at 5 uM after 72 hrs by Annexin V-FITC/propidium iodide staining-based flow cytometric analysis (reference value: 7%); assay type: functional
Procedure, shortened: (§1)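 100,000 cells per well treated with 2.5, 5.0 or 10 μM for 72 h. Washed in ice-cold Ca/Mg-free PBS, resuspended in 100 μl binding buffer, stained with 5 μl PI plus 3 μl annexin V-FITC for 15 min in the dark, then read immediately by flow cytometry. Quadrants scored as live, early apoptotic, late apoptotic and necrotic.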

[2] = test system: MOLM-14; assay: Induction of apoptosis in human MOLM14 cells assessed as late apoptotic cells at 10 uM after 72 hrs by Annexin V-FITC/propidium iodide staining-based flow cytometric analysis (reference value: 2%); assay type: functional; procedure, shortened: as §1
[3] = test system: MV4-11; assay: Induction of apoptosis in human MV4-11 cells assessed as early apoptotic cells at 2.5 uM after 72 hrs by Annexin V-FITC/propidium iodide staining-based flow cytometric analysis (reference value: 7%); assay type: functional; procedure, shortened: as §1
[4] = test system: MV4-11; assay: Induction of apoptosis in human MV4-11 cells assessed as late apoptotic cells at 2.5 uM after 72 hrs by Annexin V-FITC/propidium iodide staining-based flow cytometric analysis (reference value: 2%); assay type: functional; procedure, shortened: as §1
[5] = test system: MV4-11; assay: Induction of apoptosis in human MV4-11 cells assessed as necrotic cells at 10 uM after 72 hrs by Annexin V-FITC/propidium iodide staining-based flow cytometric analysis relative to control; assay type: functional
Procedure, shortened: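 MV4-11 cells (RPMI, 10 % FBS, 37 °C, 5 % CO2), 100,000 per well, exposed to PTB at 2.5, 5.0 or 10 μM for 72 h. Washed in ice-cold Ca/Mg-free PBS, stained with annexin V-FITC and PI in 1X binding buffer for 15 min in the dark, then read at once by flow cytometry. Necrotic cells are the annexin-negative/PI-positive quadrant.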

[6] = target: Histone deacetylase (Homo sapiens) (UniProt Q13547+O15379+Q9UBN7+Q92769+Q9UQL6+Q8WUI4+Q9BY41+Q96DB2+P56524+Q9UKV0+Q969S8); assay: Inhibition of HDAC in human MV4-11 cells assessed as increase in acetylation of histone H3 by Western blot analysis; assay type: cell-based
Procedure, shortened: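 MV4-11 cells were treated and histones acid-extracted: Triton buffer, then NaCl buffer, 0.24 M H2SO4 on ice for 2 h, acetone precipitation overnight, Bradford quantitation. Histones (0.5 µg) were run on 4-20 % gradient gels, blotted to PVDF, blocked in 5 % milk and probed overnight at 4 °C with anti-acetyl-histone H3 (1:1000). HRP secondary, ECL detection, total histone H3 as loading control.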

[7] = test system: MV4-11; assay: Cytotoxicity against human MV4-11 cells assessed as cell viability after 72 hrs by MTT assay; assay type: functional, cell-based; settings: MV4-11, 72 h
Procedure, shortened: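 MV4-11 cells, 8,000/well, exposed for 72 h to […]. MTT added to 0.5 mg/ml final for 3 h at 37 °C, SDS-HCl solubilization, A570 read. Percent inhibition normalized to diluent controls. Three independent experiments in quadruplicate, mean ± SD.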

[8] = test system: MOLM-14; assay: Cytotoxicity against human MOLM14 cells assessed as cell viability after 24 to 96 hrs by MTT assay; assay type: functional, cell-based
Procedure, shortened: (§2)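 AML cells kept in RPMI with 10 % FBS and 1 % penicillin-streptomycin at 37 °C, 5 % CO₂, mycoplasma-screened. Seeded at 8,000 cells/well across a range of concentrations and read at several times up to 96 h. MTT added to 0.5 mg/ml final for 3 h at 37 °C, formazan dissolved in SDS-HCl, absorbance read at 570 nm. IC50 taken from the dose-response curves.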

[9] = test system: MV4-11; assay: Cytotoxicity against human MV4-11 cells assessed as cell viability after 24 to 96 hrs by MTT assay; assay type: functional, cell-based; procedure, shortened: as §2
[10] = test system: MOLM-14; assay: Cytotoxicity against human MOLM14 cells assessed as cell viability at 0.25 to 5 uM by MTT assay; assay type: functional, cell-based; procedure, shortened: as §2
[11] = test system: MOLM-14; assay: Cytotoxicity against human MOLM14 cells assessed as cell viability measured at 96 hrs by MTT assay; assay type: functional, cell-based; settings: MOLM-14, 96 h; procedure, shortened: as §2
[12] = test system: MV4-11; assay: Cytotoxicity against human MV4-11 cells assessed as cell viability measured at 96 hrs by MTT assay; assay type: functional, cell-based; settings: MV4-11, 96 h; procedure, shortened: as §2
[13] = Cytotoxicity against C57BL/6 mouse bone marrow cells assessed as cell viability at 5 to 10 uM measured up to 72 hrs by MTT assay; assay type: cell-based
Procedure, shortened: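 Total bone marrow from C57BL/6 mice cultured in IMDM with 20 % FBS, 10 ng/ml mouse IL-3, 10 ng/ml IL-6 and 50 ng/ml SCF. Exposed to 5 or 10 μM for up to 72 h. MTT added to 0.5 mg/ml for 3 h at 37 °C, formazan dissolved in SDS-HCl, A570 read. Three independent experiments, quadruplicate wells, mean ± SD.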

[14] = test system: MOLM-14; assay: Cell cycle arrest in human MOLM14 cells assessed as accumulation at G2/M phase after 72 hrs by propidium iodide staining-based flow cytometric analysis; assay type: functional
Procedure, shortened: (§3)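 Cells in RPMI with 10 % FBS at 37 °C, 5 % CO₂; treated up to 72 h, washed in cold PBS, fixed in -20 °C-precooled 70 % ethanol at 4 °C. Stained with 50 µg/ml PI, 1 % Triton X-100 and 20 µg/ml RNase A in PBS, 30 min, 37 °C, dark. Cell-cycle phases read by flow cytometry; three independent experiments, mean ± SD.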

[15] = test system: MV4-11; assay: Cell cycle arrest in human MV4-11 cells assessed as decrease in cells level at G1 phase after 72 hrs by propidium iodide staining-based flow cytometric analysis; assay type: functional; procedure, shortened: as §3
[16] = test system: MOLM-13 (Homo sapiens); assay: Cytotoxicity against human MOLM13 cells assessed as cell viability measured at 96 hrs by MTT assay; settings: MOLM-13, 96 h
[17] = test system: MOLM-13 (Homo sapiens); assay: Induction of apoptosis in human MOLM13 cells assessed as upregulation of cleaved caspase-9 expression after 24 hrs by Western blot analysis
[18] = test system: MOLM-13 (Homo sapiens); assay: Cell cycle arrest in human MOLM13 cells assessed as decrease in cells level at G1 phase after 72 hrs by propidium iodide staining-based flow cytometric analysis
[19] = test system: MOLM-13 (Homo sapiens); assay: Induction of apoptosis in human MOLM13 cells assessed as necrotic cells at 5 uM after 72 hrs by Annexin V-FITC/propidium iodide staining-based flow cytometric analysis (reference value: 3%)
[20] = test system: MOLM-13 (Homo sapiens); assay: Induction of apoptosis in human MOLM13 cells assessed as necrotic cells at 2.5 uM after 72 hrs by Annexin V-FITC/propidium iodide staining-based flow cytometric analysis (reference value: 3%)
[21] = test system: MOLM-13 (Homo sapiens); assay: Induction of apoptosis in human MOLM13 cells assessed as early apoptotic cells at 10 uM after 72 hrs by Annexin V-FITC/propidium iodide staining-based flow cytometric analysis (reference value: 11%)

inhibition [6]: Active
Structure (SMILES): c1ccc(Oc2ccc(-c3cn(-c4noc5ccccc45)nn3)cc2)cc1
Activity [1]: 17%
Activity [2]: 30%
Activity [3]: 9%
Activity [4]: 15%
Activity [5]: 5%
pIC50 [7]: 5.70
Activity [8]: Dose-dependent effect
Activity [9]: Dose-dependent effect
Activity [10]: Dose-dependent effect
pIC50 [11]: 5.70
pIC50 [12]: 5.60
Activity [13]: Non-toxic
Activity [14]: Active
Activity [15]: Active
pIC50 [16]: 6.00
Activity [17]: Dose-dependent effect
Activity [18]: Active
Activity [19]: 18%
Activity [20]: 14%
Activity [21]: 28%

— ChEMBL document CHEMBL3612059, “Synthesis of 1,2-benzisoxazole tethered 1,2,3-triazoles that exhibit anticancer activity in acute myeloid leukemia cell lines by inhibiting histone deacetylases, and inducing p21 and tubulin acetylation” (Bioorg Med Chem, 2015)
